How the values were obtained:
HCT-116 = test: Cytotoxicity against human HCT116 cells after 48 hrs by SRB assay; assay type: functional; settings: HCT-116, 48 h
Summary of the method: (§1)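 This was the NCI 60-cell-line five-dose screen, using 10-fold dilutions from 100 to 0.01 μM and continuous 48-h exposure. Growth was read by sulforhodamine B protein staining relative to time-zero and untreated controls. […] Where an endpoint was not reached, the value was given as beyond the range tested.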

NCI-H460 [1] = test: Cytotoxicity against human NCI-H460 cells after 48 hrs by SRB assay; assay type: functional; settings: NCI-H460, 48 h; summary of the method: as §1
K562 [2] = test: Cytotoxicity against human K562 cells after 48 hrs by SRB assay; assay type: functional; settings: K562, 48 h; summary of the method: as §1
HL-60(TB) [3] = test: Cytotoxicity against human HL-60(TB) cells after 48 hrs by SRB assay; assay type: functional; settings: HL-60, 48 h; summary of the method: as §1
SR [4] = test: Cytotoxicity against human SR cells after 48 hrs by SRB assay; assay type: functional
Summary of the method: (§2)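 NCI 60-cell-line panel, five 10-fold concentrations from 100 μM to 0.01 μM (10⁻⁴ to 10⁻⁸ M) with 48-h continuous exposure. Growth was read by SRB protein staining against time-zero and untreated controls. […] Values beyond the tested range are expressed as greater or less than the limit.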

RPMI-8226 [5] = test: Cytotoxicity against human RPMI8226 cells after 48 hrs by SRB assay; assay type: functional; settings: RPMI-8226, 48 h; summary of the method: as §1
BT-549 [6] = test: Cytotoxicity against human BT549 cells assessed as cell growth at 10 uM after 48 hrs by SRB assay relative to control; assay type: functional; settings: BT-549, 48 h, read-out: Activity
Summary of the method: (§3)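 NCI 60-cell-line primary screen. Test agent added once at 10⁻⁵ M, cultures incubated 48 h, end point by sulforhodamine B protein staining read spectrophotometrically. Value is percent growth of treated cells relative to untreated control cells.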

Hs-578T = test: Cytotoxicity against human Hs578T cells assessed as cell growth at 10 uM after 48 hrs by SRB assay relative to control; assay type: functional; settings: read-out: Activity; summary of the method: as §3
MDA-MB-435 [7] = test: Cytotoxicity against human MDA-MB-435 cells assessed as cell growth at 10 uM after 48 hrs by SRB assay relative to control; assay type: functional; settings: MDA-MB-435, 48 h, read-out: Activity
Summary of the method: (§4)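 This was the NCI primary screen, with compound added once at 10⁻⁵ M and cultures incubated for 48 h. The endpoint was sulforhodamine B protein staining. Results are expressed as percent growth of treated cells relative to untreated control cells.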

UACC-62 [8] = test: Cytotoxicity against human UACC62 cells assessed as cell growth at 10 uM after 48 hrs by SRB assay relative to control; assay type: functional; settings: UACC-62, 48 h, read-out: Activity
Summary of the method: (§5)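 Single-dose NCI screen: compound at 10⁻⁵ M added to tumor cell cultures and incubated for 48 h. The SRB protein-binding dye end point was read spectrophotometrically. Results are percent growth of treated cells relative to untreated controls.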

NCI-H460 [9] = test: Cytotoxicity against human NCI-H460 cells assessed as cell growth at 10 uM after 48 hrs by SRB assay relative to control; assay type: functional; settings: NCI-H460, 48 h, read-out: Activity; summary of the method: as §3
A549 [10] = test: Cytotoxicity against human A549 cells assessed as cell growth at 10 uM after 48 hrs by SRB assay relative to control; assay type: functional; settings: A549, 48 h, read-out: Activity; summary of the method: as §4
NCI-H522 = test: Cytotoxicity against human NCI-H522 cells assessed as cell growth at 10 uM after 48 hrs by SRB assay relative to control; assay type: functional; settings: NCI-H522, 48 h, read-out: Activity; summary of the method: as §4
T47D [11] = test: Cytotoxicity against human T47D cells assessed as cell growth at 10 uM after 48 hrs by SRB assay relative to control; assay type: functional; settings: read-out: Activity; summary of the method: as §5
MCF7 [12] = test: Cytotoxicity against human MCF7 cells assessed as cell growth at 10 uM after 48 hrs by SRB assay relative to control; assay type: functional; settings: MCF7, 48 h, read-out: Activity; summary of the method: as §4
PC-3 [13] = test: Cytotoxicity against human PC3 cells assessed as cell growth at 10 uM after 48 hrs by SRB assay relative to control; assay type: functional; settings: PC-3, 48 h, read-out: Activity; summary of the method: as §4
SF-295 [14] = test: Cytotoxicity against human SF295 cells assessed as cell growth at 10 uM after 48 hrs by SRB assay relative to control; assay type: functional; settings: SF-295, 48 h, read-out: Activity; summary of the method: as §4
KM12 = test: Cytotoxicity against human KM12 cells assessed as cell growth at 10 uM after 48 hrs by SRB assay relative to control; assay type: functional; settings: KM12, 48 h, read-out: Activity; summary of the method: as §4
MOLT-4 [15] = test: Cytotoxicity against human MOLT4 cells assessed as cell growth at 10 uM after 48 hrs by SRB assay relative to control; assay type: functional; settings: MOLT-4, 48 h, read-out: Activity; summary of the method: as §4
HL-60(TB) [16] = test: Cytotoxicity against human HL-60(TB) cells assessed as cell growth at 10 uM after 48 hrs by SRB assay relative to control; assay type: functional; settings: HL-60, 48 h, read-out: Activity; summary of the method: as §4
CCRF-CEM = test: Cytotoxicity against human CCRF-CEM cells assessed as cell growth at 10 uM after 48 hrs by SRB assay relative to control; assay type: functional; settings: read-out: Activity; summary of the method: as §4
RPMI-8226 [17] = test: Cytotoxicity against human RPMI8226 cells assessed as cell growth at 10 uM after 48 hrs by SRB assay relative to control; assay type: functional; settings: RPMI-8226, 48 h, read-out: Activity; summary of the method: as §4
K562 [18] = test: Cytotoxicity against human K562 cells assessed as cell growth at 10 uM after 48 hrs by SRB assay relative to control; assay type: functional; settings: K562, 48 h, read-out: Activity; summary of the method: as §4
SR [19] = test: Cytotoxicity against human SR cells assessed as cell growth at 10 uM after 48 hrs by SRB assay relative to control; assay type: functional; settings: read-out: Activity; summary of the method: as §5
Trypanosoma cruzi = test: Antitrypanosomal activity against […] form of Trypanosoma cruzi Y infected in monkey […] cells assessed as parasite growth inhibition after 15 hrs by trypan blue staining-based hemocytometric analysis; assay type: functional, organism-based
T47D [20] = test: Cytotoxicity against human T47D cells after 48 hrs by SRB assay; assay type: functional; summary of the method: as §2
BT-549 [21] = test: Cytotoxicity against human BT549 cells after 48 hrs by SRB assay; assay type: functional; settings: BT-549, 48 h; summary of the method: as §1
[22] = Cytotoxicity against human Hs 578T cells after 48 hrs by SRB assay; assay type: functional; summary of the method: as §1
MCF7 [23] = test: Cytotoxicity against human MCF7 cells after 48 hrs by SRB assay; assay type: functional; settings: MCF7, 48 h; summary of the method: as §1
A498 = test: Cytotoxicity against human A498 cells after 48 hrs by SRB assay; assay type: functional; settings: A498, 48 h; summary of the method: as §1
SK-MEL-5 = test: Cytotoxicity against human SK-MEL-5 cells after 48 hrs by SRB assay; assay type: functional; settings: SK-MEL-5, 48 h; summary of the method: as §2
SF-539 = test: Cytotoxicity against human SF539 cells after 48 hrs by SRB assay; assay type: functional; settings: SF-539, 48 h; summary of the method: as §1
NCI-H322M = test: Cytotoxicity against human NCI-H322M cells after 48 hrs by SRB assay; assay type: functional; summary of the method: as §1
HOP-92 = test: Cytotoxicity against human HOP92 cells after 48 hrs by SRB assay; assay type: functional; settings: HOP-92, 48 h; summary of the method: as §1
A549 [24] = test: Cytotoxicity against human A549 cells after 48 hrs by SRB assay; assay type: functional; settings: A549, 48 h; summary of the method: as §1
MOLT-4 [25] = test: Cytotoxicity against human MOLT4 cells after 48 hrs by SRB assay; assay type: functional; settings: MOLT-4, 48 h; summary of the method: as §1
DU-145 = test: Cytotoxicity against human DU145 cells after 48 hrs by SRB assay; assay type: functional; settings: DU-145, 48 h; summary of the method: as §1
PC-3 [26] = test: Cytotoxicity against human PC3 cells after 48 hrs by SRB assay; assay type: functional; settings: PC-3, 48 h; summary of the method: as §1
OVCAR-3 = test: Cytotoxicity against human OVCAR3 cells after 48 hrs by SRB assay; assay type: functional; settings: OVCAR-3, 48 h; summary of the method: as §1
UACC-62 [27] = test: Cytotoxicity against human UACC62 cells after 48 hrs by SRB assay; assay type: functional; settings: UACC-62, 48 h; summary of the method: as §2
MDA-MB-435 [28] = test: Cytotoxicity against human MDA-MB-435 cells after 48 hrs by SRB assay; assay type: functional; settings: MDA-MB-435, 48 h; summary of the method: as §1
U-251 = test: Cytotoxicity against human U251 cells after 48 hrs by SRB assay; assay type: functional; settings: U-251, 48 h; summary of the method: as §2
SF-295 [29] = test: Cytotoxicity against human SF295 cells after 48 hrs by SRB assay; assay type: functional; settings: SF-295, 48 h; summary of the method: as §1
HCT-15 = test: Cytotoxicity against human HCT15 cells after 48 hrs by SRB assay; assay type: functional; settings: HCT-15, 48 h; summary of the method: as §1

## O=C1NC(=O)/C(=C/C(=O)N2N=C(c3ccc4ccccc4c3)CC2c2ccc(Cl)cc2)S1 (stereo not drawn)
HCT-116
  GI50: 3.01 µM
  TGI: 13.9 µM
NCI-H460 [1]
  GI50: 1.89 µM
  TGI: 4.7 µM
K562 [2]
  GI50: 1.9 µM
  TGI: 11.2 µM
HL-60(TB) [3]
  GI50: 3.2 µM
  TGI: 6.48 µM
SR [4]
  GI50: 1.98 µM
  TGI: 5.92 µM
RPMI-8226 [5]
  GI50: 1.97 µM
  TGI: 5.88 µM
BT-549 [6]
  growth at 10 µM: 34.2%
Hs-578T
  growth at 10 µM: 35.6%
MDA-MB-435 [7]
  growth at 10 µM: 39.5%
UACC-62 [8]
  growth at 10 µM: 32.8%
NCI-H460 [9]
  growth at 10 µM: 25.9%
A549 [10]
  growth at 10 µM: 30%
NCI-H522
  growth at 10 µM: 23.2%
T47D [11]
  growth at 10 µM: 39.3%
MCF7 [12]
  growth at 10 µM: 34.4%
PC-3 [13]
  growth at 10 µM: 36%
SF-295 [14]
  growth at 10 µM: -5.27%
KM12
  growth at 10 µM: 25.8%
MOLT-4 [15]
  growth at 10 µM: 11.5%
HL-60(TB) [16]
  growth at 10 µM: 13.5%
CCRF-CEM
  growth at 10 µM: 16.7%
RPMI-8226 [17]
  growth at 10 µM: 2.48%
K562 [18]
  growth at 10 µM: 24.6%
SR [19]
  growth at 10 µM: 10.6%
Trypanosoma cruzi
  IC50: 0.3 µM
T47D [20]
  GI50: 1.53 µM
  TGI: 9.4 µM
BT-549 [21]
  GI50: 2.16 µM
  TGI: 7.75 µM
[22]
  GI50: 1.94 µM
  TGI: 8.26 µM
MCF7 [23]
  GI50: 2.53 µM
  TGI: 14.1 µM
A498
  GI50: 1.41 µM
  TGI: 5.38 µM
SK-MEL-5
  GI50: 2.09 µM
  TGI: 22.5 µM
SF-539
  GI50: 2.43 µM
  TGI: 5.79 µM
NCI-H322M
  GI50: 2.89 µM
  TGI: 100 µM
HOP-92
  GI50: 1.17 µM
  TGI: 9.72 µM
A549 [24]
  GI50: 3.06 µM
  TGI: 100 µM
MOLT-4 [25]
  GI50: 1.64 µM
DU-145
  GI50: 4.27 µM
  TGI: 100 µM
PC-3 [26]
  GI50: 4.94 µM
  TGI: 100 µM
OVCAR-3
  GI50: 2.9 µM
  TGI: 10.6 µM
UACC-62 [27]
  GI50: 2.66 µM
  TGI: 12.8 µM
MDA-MB-435 [28]
  GI50: 2.7 µM
  TGI: 16.5 µM
U-251
  GI50: 2.58 µM
  TGI: 13.2 µM
SF-295 [29]
  GI50: 2.45 µM
  TGI: 9.12 µM
HCT-15
  GI50: 2.41 µM
  TGI: 100 µM

— ChEMBL document CHEMBL2412956, “Synthesis and biological activity evaluation of 5-pyrazoline substituted 4-thiazolidinones” (Eur J Med Chem, 2013)
